# Assay outcomes: PubChem, several laboratories
# Sampled rows, rich in hits. Any-hit rate of the full collection: about 2.9%.
# SENP6 block: SENP6 protease inhibitors, primary screen, biochemical, luminescence, uHTS | 1.8% of 330,000 active | inhibition, % at 10 µM | Recombinant SENP6 catalytic domain, aminoluciferin luminescence | Sentrin-specific protease 6 (Homo sapiens), Q9GZR1;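 active = inhibition above about 50% at the single tested dose, limit read from the data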;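 also: plate controls were DMSO wells with enzyme for no effect and DMSO wells lacking enzyme for full effect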
# SENP8 block-1: SENP8 protease inhibitors, primary screen, biochemical, luminescence; purified SENP8, Z-RLRGG-aminoluciferin cleavage; AID 2540, 2010; inhibition, % at 10 µM; 1.2% of 330,000 active; in the data active = inhibition above about 50%
# SENP7 inh: SENP7 protease inhibitors, primary screen, biochemical, luminescence, uHTS; 1.5% of 330,000 active; Sentrin-specific protease 7 (Homo sapiens), Q9BQF6; recombinant SENP7, Z-RLRGG-aminoluciferin luminescence, 40 min; AID 434973, 2010; inhibition, % at 5 µM;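 active = inhibition above about 50% at the single test dose, limit read from the data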;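 also: plate controls were DMSO with enzyme for no effect and no enzyme buffer wells for full effect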
# Target sequence (Q9BQF6 706-1050 limits assumed): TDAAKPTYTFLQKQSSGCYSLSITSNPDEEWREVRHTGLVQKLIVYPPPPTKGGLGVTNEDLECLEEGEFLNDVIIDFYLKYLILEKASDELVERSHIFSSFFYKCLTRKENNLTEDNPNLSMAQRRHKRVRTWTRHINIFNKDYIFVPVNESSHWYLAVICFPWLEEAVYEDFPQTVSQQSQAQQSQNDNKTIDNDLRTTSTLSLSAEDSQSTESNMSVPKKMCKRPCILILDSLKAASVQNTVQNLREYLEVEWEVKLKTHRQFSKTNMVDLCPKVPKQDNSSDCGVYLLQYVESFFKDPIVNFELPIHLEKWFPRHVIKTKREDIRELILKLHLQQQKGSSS
# SENP8 block-2: human SENP8 protease inhibitors, primary screen, biochemical, fluorescence, Nedd8 protein substrate, uHTS; recombinant SENP8; inhibition, % at 20 µM; 0.64% of 360,000 active; AID 602440, 2012; Sentrin-specific protease 8 (Homo sapiens), Q96LD8; in the data active = inhibition mostly above about 40%, no sharp cut-off; inactive = mostly below about 27%
# SENP1 FRET inh: human SENP1 catalytic domain inhibitors, primary screen, biochemical, FRET, uHTS | Sentrin-specific protease 1 (Homo sapiens), Q9P0U3 | recombinant SENP1 catalytic domain, CyPet-SUMO1-YPet FRET cleavage | inhibition, % at 10 µM | 0.21% of 360,000 active | AID 624204, 2012;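 active = inhibition at least 30% at 10 µM, raw YFP signal under a set limit, fluorescence ratio 0.5 to 1.5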;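 also: 0% = enzyme with DMSO and 100% = no enzyme wells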
#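 Material – human SENP1 catalytic domain · Input – SENP1 enzyme, 20 pM final · Compound dosing – single concentration of 10 µM compound, 0.5% DMSO final · Timing – enzyme reaction for 50 min at room temperature, dark · Measured by – FRET fluorescence in CFP and YFP emission channels · Control set – no-enzyme wells low, DMSO-plus-enzyme wells high control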
# HSP90 inh: HSP90 inhibitors, primary screen, cell lysate, luminescence; Rabbit reticulocyte lysate, luciferase refolding luminescence, 3 h; inhibition, % at 5.6 µM; 0.91% of 290,000 active; AID 1789, 2009;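 active = inhibition above the screen-wide mean plus 3 SD, computed separately per campaign, cut at about 16% in these data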;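 also: 0% = DMSO wells and 100% = 60 µM geldanamycin wells; inhibitors lower the luminescence because luciferase stays unfolded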
# SENP8 confirm: SENP8 protease inhibitors, retest, confirmation, biochemical, luminescence, single concentration; Recombinant SENP8, Z-RLRGG-aminoluciferin luminescence, 60 min; AID 488912, 2010; 40% of 6,200 active; inhibition, % at 12.5 µM; shares compounds with SENP7 inh;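 active = mean inhibition across replicates above about 50%, limit read from the data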
# SENP6 conf: SENP6 protease inhibitors, confirmation, biochemical, luminescence, single concentration; inhibition, % at 12.5 µM; shares compounds with SENP7 inh; 58% of 6,200 active; recombinant SENP6, Z-RLRGG-aminoluciferin luminescence
# SENP7 conf: SENP7 protease inhibitors, retest, confirmation, biochemical, luminescence, single concentration. shares compounds with SENP7 inh. recombinant SENP7, Z-RLRGG-aminoluciferin luminescence, 40 min. inhibition, % at 12.5 µM. 69% of 6,200 active
# Casp3 SENP sel: caspase-3 protease inhibitors, confirmation, selectivity assay for SENP inhibitor project, biochemical, single concentration | shares compounds with SENP7 inh | purified caspase-3, Z-DEVD-aminoluciferin luminescence, 60 min | inhibition, % at 12.5 µM | 60% of 6,200 active | AID 488918, 2010;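 active = mean inhibition above about 50%, limit read from the data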;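 also: plate controls were enzyme with DMSO for no effect and wells without caspase-3 for full effect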
# Luc interf: counter-screen for SENP inhibitors: luminescence interference; shares compounds with SENP7 inh; Pre-incubated SENP8/Z-RLRGG-aminoluciferin, luciferase luminescence interference; inhibition, % at 12.5 µM; 39% of 6,200 active; AID 488919;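 active = mean inhibition above about 50% when retested at one dose, limit read from the data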;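 also: plate controls were DMSO wells with completed reaction for no effect and substrate without enzyme for full effect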
# Starred values were filed as active, the others as inactive; x = no result given.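 The calls were made as follows, unless noted: active = mean inhibition above about 50% in the one-dose retest (limit read from the data); inactive = the rest.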
SMILES,SENP6 block,SENP8 block-1,SENP7 inh,SENP8 block-2,SENP1 FRET inh,HSP90 inh,SENP8 confirm,SENP6 conf,SENP7 conf,Casp3 SENP sel,Luc interf
CC1(C(=O)Nc2cccc(OC(F)(F)F)c2)Cc2c(-c3ccc(C(N)=O)cc3)ccnc2O1 (stereo not given),x,x,x,14.4,0.1,x,x,x,x,x,x
Cc1cccc(C)c1N/C=C/c1onc(C)c1[N+](=O)[O-],7.7,-1.4,2.0,31.5,-50.0,6.1,x,x,x,x,x
COc1ccc(-c2csc(NC(=S)NC(=O)/C=C/c3ccco3)n2)cc1OC,x,x,x,30.9,2.5,5.5,x,x,x,x,x
CCCCOc1ccc(-c2nc(-c3cccnc3)no2)cc1,81.0*,64.1*,78.9*,19.9,2.0,-3.6,-5.4,5.7,23.4,5.8,6.8
O=C(N/N=C/C=C/c1ccccc1)c1cccs1,-26.4,-9.6,2.7,7.2,0.7,-1.1,x,x,x,x,x
Cc1ccc(C(=O)NN=Cc2ccc3c(c2)OCO3)cc1,x,x,x,-127.4,1.2,x,x,x,x,x,x
COc1ccc(N/C=C2\CCc3ccccc3C2=O)cc1,97.3*,95.6*,32.3,-227.5,-35.7,42.0*,35.8,100.6*,103.9*,98.6*,70.4*
CN(CC(=O)Nc1cccc(F)c1)C(=O)/C=C/c1cn(Cc2ccccc2)nc1-c1cccnc1,-0.1,-9.5,1.1,-26.8,2.1,x,x,x,x,x,x
O=C(O)c1cc(/C=C/c2ccc(N3CCOCC3)cc2)nc2ccccc12,1.7,70.0*,68.8*,-417.8,-31.0,11.7,79.0*,78.5*,95.6*,90.3*,83.1*
O=C(O)CCc1ccc(-c2ccc(Br)cc2)o1,37.9,9.8,-6.4,-3.9,-3.0,-0.6,x,x,x,x,x
CCc1ccc(C2=NN(C(C)=O)C(c3ccco3)C2)cc1 (stereo not given),81.7*,82.7*,80.5*,-0.6,2.4,0.6,92.1*,92.0*,99.1*,90.0*,92.3*
Cc1ccc(O)c(NC(=O)c2ccc3c(c2)C(=O)N(CC(C)C)C3=O)c1,-2.8,0.9,32.3,16.6,0.1,0.5,x,x,x,x,x
O=C(NCCSc1ccccc1)c1ccc(Br)cc1,67.6*,27.1,47.0,15.3,0.8,0.6,52.5*,48.8,75.9*,44.6,14.7
Cc1ccc(CSc2ccc(-c3cccs3)nn2)cc1,25.3,7.8,69.0*,15.7,0.1,-10.3,11.6,11.8,6.5,12.9,5.7
O=C(Cn1nc2ccccc2n1)N/N=C/c1cc(Cl)cc([N+](=O)[O-])c1O,x,x,x,33.1,0.1,0.8,x,x,x,x,x
Cc1ccc(OC/C(O)=C(\C#N)c2nc3ccccc3s2)cc1,69.7*,75.9*,18.6,1.6,-2.2,-5.6,77.6*,80.1*,75.9*,75.3*,42.9
Cc1cccnc1Nc1nc(-c2ccccc2)cs1,96.9*,92.3*,97.2*,-6.5,-1.8,4.5,-0.4,96.4*,101.6*,81.8*,73.9*
